This excerpt belongs to a sample that is enriched for hits.
GASC1 inh = inhibitors of human demethylase GASC-1 KDM4C; GST-KDM4C 2-372, H3K9me3 peptide, LANCE TR-FRET; inhibition, % at 12.5 µM; Q9H3R0; 96,000 compounds, 0.15% hits; AID 720574;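 active = mean replicate inhibition above about 25%, with at least 55% of replicates also reaching it, limit read from the data, passing the limit was not always enough; inconclusive = only one of those two conditions met; inactive = neither condition met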
Target sequence (Q9H3R0 2-372 limits assumed): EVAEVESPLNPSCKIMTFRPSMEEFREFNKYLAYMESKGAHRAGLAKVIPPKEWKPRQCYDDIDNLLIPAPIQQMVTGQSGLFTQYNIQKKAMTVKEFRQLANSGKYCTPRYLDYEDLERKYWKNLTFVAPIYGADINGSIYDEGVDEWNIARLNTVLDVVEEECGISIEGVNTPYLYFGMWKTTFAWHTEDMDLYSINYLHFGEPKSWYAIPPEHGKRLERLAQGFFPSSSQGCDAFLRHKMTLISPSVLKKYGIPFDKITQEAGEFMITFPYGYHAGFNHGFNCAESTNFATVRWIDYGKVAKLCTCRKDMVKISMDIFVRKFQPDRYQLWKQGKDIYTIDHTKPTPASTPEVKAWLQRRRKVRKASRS
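Assay system: GST-GASC-1 enzyme fragment 2-372 | Amount: 10 nM enzyme | Medium: HEPES buffer, pH 7.5, plus ascorbate | Reagent: H3K9me3 peptide substrate, Fe(II), 2-oxoglutarate | Doses: Single-point compound screen | Incubation: 30 min demethylation and 1 h detection at room temperature | Measured by: LANCE TR-FRET, excitation 340 nm, emissions 618 and 671 nm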
IDH1 mut inh = inhibitors of human IDH1 R132H. IDH1 R132H reductase, diaphorase/resazurin fluorescence, 60 min. 70,000 compounds, 0.18% hits. inhibition, % at 10 µM; in the data active = inhibition above about 34%; inconclusive = no clear call, values can overlap the other calls; inactive = below about 11%;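 note: 0% = DMSO and 100% = no enzyme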
Target sequence (O75874 whole entry R132H): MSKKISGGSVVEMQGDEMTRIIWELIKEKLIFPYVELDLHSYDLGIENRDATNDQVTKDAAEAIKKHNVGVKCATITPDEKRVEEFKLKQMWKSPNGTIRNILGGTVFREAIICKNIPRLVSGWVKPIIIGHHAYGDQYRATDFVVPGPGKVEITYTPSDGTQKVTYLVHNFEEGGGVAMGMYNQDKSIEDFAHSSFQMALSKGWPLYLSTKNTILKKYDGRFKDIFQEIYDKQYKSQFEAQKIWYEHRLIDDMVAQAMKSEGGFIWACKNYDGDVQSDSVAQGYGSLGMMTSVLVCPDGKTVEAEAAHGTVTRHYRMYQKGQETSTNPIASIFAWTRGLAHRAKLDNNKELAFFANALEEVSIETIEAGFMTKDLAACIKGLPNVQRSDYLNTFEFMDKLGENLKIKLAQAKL
T cruzi growth-1 = inhibitors of T. cruzi proliferation; T. cruzi beta-gal in NIH3T3, GalScreen luminescence, 90 h; inhibition, % at 8.34 µM; 77,000 compounds, 5.9% hits; AID 624255;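 active = mean inhibition above about 93%, with at least 55% of replicates each passing it, limit read from the data, passing the limit was not always enough; inconclusive = only one of those two conditions holds; inactive = neither condition holds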
T cruzi growth-2 = blocks T. cruzi growth in NIH3T3 host cells; shares compounds with T cruzi growth-1; T. cruzi beta-gal in NIH3T3, GalScreen luminescence, 90 h; inhibition, % at 8.35 µM; 5,600 compounds, 72% hits;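 active = mean replicate inhibition above about 95% and at least 55% of replicates individually reaching it, limit read from the data; inconclusive = only one of the two criteria is met; inactive = neither criterion is met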
T cruzi growth-3 = blocks T. cruzi growth in NIH3T3 host cells | shares compounds with T cruzi growth-1 | T. cruzi beta-gal in NIH3T3, GalScreen luminescence, 90 h | inhibition, % at 2.09 µM | 5,600 compounds, 21% hits | AID 651740;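 active = mean inhibition above about 95%, with at least 55% of replicates also reaching it, limit read from the data; inconclusive = meets just one of the two conditions; inactive = meets neither condition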;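 note: plate controls were neutral control median for no effect and positive control median for full effect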
NIH3T3 tox = cytotoxicity in mouse NIH/3T3 fibroblasts. shares compounds with T cruzi growth-1. NIH/3T3 viability, CellTiter-Glo ATP luminescence, 90 h. cytotoxicity (signal decrease), % at 8.35 µM. 5,600 compounds, 14% hits;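 active = mean signal decrease across replicates above about 35% based on untreated-well scatter, with enough replicates individually passing, limit read from the data; inconclusive = no rule stated though some were filed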;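 note: 0% = median of neutral control wells and 100% = median of positive control wells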
NIH3T3 tox 2 = kills mouse NIH/3T3 fibroblasts; AID 651744; shares compounds with T cruzi growth-1; inhibition, % at 24.9 µM; NIH/3T3 viability, CellTiter-Glo ATP luminescence, 90 h; 5,600 compounds, 56% hits;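 active = mean loss of cell viability signal at or above a set limit, and enough replicates individually reaching it; inconclusive = meets only the mean limit or only the replicate share; inactive = meets neither condition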;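 note: 0% = median of neutral control wells and 100% = median of positive control wells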
* = called active by the depositor; ? = inconclusive; . = not tested or not shown.

SMILES	GASC1 inh	IDH1 mut inh	T cruzi growth-1	T cruzi growth-2	T cruzi growth-3	NIH3T3 tox	NIH3T3 tox 2
CS(=O)(=O)N1CCCCN2[C@H](CO)[C@H](c3ccc(C4=CCCC4)cc3)[C@@H]2C1	-1.0	.	51.0	.	.	.	.
O=S(=O)(c1ccc(F)cc1)N1CCCCN2[C@@H](CO)[C@@H](c3ccc(C#CC4CC4)cc3)[C@@H]2C1	-0.7	.	85.6	.	.	.	.
Cc1ccc(S(=O)(=O)N2CC[C@H]3[C@H](CO)Nc4ccc(-c5ccccc5F)cc4[C@H]32)cc1	10.6	.	?	102.9*	86.5	46.4*	84.8*
O=C(N[C@H]1C=C[C@@H](CC(=O)N2CCCCC2)O[C@H]1CO)c1ccccn1	-0.4	0.1	18.8	.	.	.	.
Cc1cccc(-c2ccc([C@H]3[C@@H](CO)N4CCCCN(C(=O)NC(C)C)C[C@@H]34)cc2)c1	-0.1	.	91.5	.	.	.	.
COc1ccc(C#Cc2ccc3c(c2)O[C@H](CN(C)C(=O)Nc2cccc(OC)c2)[C@@H](C)CN([C@@H](C)CO)S3(=O)=O)cc1	-5.7	0.6	109.4*	100.1*	110.1*	?	17.0
CCCC#Cc1cnc2c(c1)C(=O)N([C@@H](C)CO)C[C@@H](C)[C@H](CN(C)C(=O)Nc1ccccc1F)O2	-2.1	.	?	115.2*	89.2	-4.6	39.4*
C[C@H](CO)N1C[C@H](C)[C@@H](CN(C)Cc2ccc(Cl)c(Cl)c2)Oc2ccc(NC(=O)Cc3cn(C)c4ccccc34)cc2C1=O	-0.6	3.2	80.0	.	.	.	.
Cc1ccc(S(=O)(=O)Nc2ccc3c(c2)C(=O)N([C@H](C)CO)C[C@@H](C)[C@H](CN(C)Cc2ccc4c(c2)OCO4)OCCCC[C@@H](C)O3)cc1	0.7	.	101.7*	108.5*	89.5	29.3	81.5*
OC[C@@H]1[C@H](c2ccc(/C=C/c3ccccc3)cc2)[C@H]2CN(Cc3cncnc3)CCCCN12	-1.8	.	75.2	.	.	.	.
CC(C)CC#Cc1ccc2c(c1)O[C@H](CN(C)C(=O)c1ccncc1)[C@H](C)CN([C@H](C)CO)S2(=O)=O	-0.3	-0.1	48.6	.	.	.	.
C[C@H]1CN([C@@H](C)CO)C(=O)c2cc(C#CCN(C)C)cnc2O[C@@H]1CN(C)Cc1ccc(-c2ccccc2)cc1	2.1	-3.5	107.8*	107.4*	75.7	19.0	103.2*
C[C@H](CO)N1C[C@H](C)[C@@H](CN(C)Cc2ccc(C(F)(F)F)cc2)Oc2ccc(NC(=O)Cc3cn(C)c4ccccc34)cc2C1=O	9.3	.	118.2*	106.7*	12.7	6.0	14.0
C[C@@H]1CCCCO[C@@H](CN(C)CC2CCCCC2)[C@@H](C)CN([C@H](C)CO)C(=O)c2cc(NC(=O)C3CCCCC3)ccc2O1	-0.2	.	66.4	.	.	.	.
Cc1cccc(-c2ccc([C@H]3[C@H](CO)N4CCCCN(C(=O)c5ccncc5)C[C@@H]34)cc2)c1	-1.3	.	67.6	.	.	.	.
COc1ccc(NC(=O)CSc2nc(-c3ccccc3)cc(C(F)(F)F)n2)c([N+](=O)[O-])c1	.	0.5	.	.	.	.	.
OC[C@H]1[C@H](c2ccc(-c3ccc(F)cc3)cc2)[C@H]2CN(Cc3cccnc3)CCCCN21	-0.6	.	89.2	.	.	.	.
COc1ccc(C#Cc2cnc3c(c2)C(=O)N([C@H](C)CO)C[C@H](C)[C@H](CN(C)S(=O)(=O)c2cn(C)cn2)O3)cc1OC	-0.7	-1.0	-72.7	.	.	.	.
COc1cccc(-c2ccc3c(c2)[C@H]2[C@H](CCN2C(=O)C2CC2)[C@H](CO)N3)c1	-4.2	.	.	.	.	.	.
C[C@@H]1CN([C@H](C)CO)C(=O)c2cc(C#CC3CCCC3)cnc2O[C@H]1CN(C)S(=O)(=O)c1cccc(F)c1	0.0	.	?	104.5*	79.6	31.7	76.5*
C[C@@H]1CN([C@@H](C)CO)S(=O)(=O)c2ccc(C3=CCCCC3)cc2O[C@H]1CN(C)CC1CCCC1	-0.4	0.0	123.3*	102.4*	72.6	120.2*	105.5*
CCCC#Cc1ccc([C@H]2[C@H]3CN(S(=O)(=O)c4ccccc4C)CCCCN3[C@H]2CO)cc1	-3.1	.	64.9	.	.	.	.
C/C=C/c1ccc2c(c1)O[C@@H](CN(C)C(=O)c1ccccc1)[C@H](C)CN([C@H](C)CO)S2(=O)=O	-1.6	3.4	.	.	.	.	.
CCCNC(=O)C[C@H]1CC[C@H]2[C@@H](COc3ccc(NC(=O)c4cccc(Cl)c4)cc3C(=O)N2C)O1	2.3	.	.	.	.	.	.
OC[C@@H]1[C@H](c2ccc(-c3ccccc3F)cc2)[C@H]2CN(Cc3ccncc3)CCCCN12	3.1	.	106.7*	92.8	84.7	45.8*	102.9*
SMILES	GASC1 inh	IDH1 mut inh	T cruzi growth-1	T cruzi growth-2	T cruzi growth-3	NIH3T3 tox	NIH3T3 tox 2
C[C@@H]1CCCCO[C@@H](CN(C)C(=O)Nc2ccccc2)[C@@H](C)CN([C@H](C)CO)C(=O)c2cc(NC(=O)Cc3ccccc3)ccc2O1	-0.4	0.7	6.2	.	.	.	.
C[C@@H]1CN([C@H](C)CO)C(=O)c2cc(NC(=O)NC3CCCCC3)ccc2O[C@H]1CN(C)Cc1ccc(Cl)c(Cl)c1	0.3	2.5	93.2*	105.9*	-22.4	19.5	13.4
CCCNC(=O)Nc1ccc2c(c1)OC[C@@H](C)N(Cc1ccncc1)C[C@@H](C)[C@H](OC)CN(C)C2=O	1.9	0.1	50.3	.	.	.	.
CO[C@H]1CN(C)C(=O)c2cc(NC(=O)C3CCCCC3)ccc2OC[C@@H](C)N(Cc2cccnc2)C[C@H]1C	-1.4	0.1	74.1	.	.	.	.
O=C(NCC[C@H]1CC[C@@H](NC(=O)C2CC2)[C@@H](CO)O1)Nc1ccc(Cl)cc1	3.5	0.2	.	.	.	.	.
CCNC(=O)C[C@@H]1CC[C@@H]2[C@H](COc3ccc(NC(=O)Cc4ccccc4)cc3C(=O)N2C)O1	2.8	.	11.0	.	.	.	.
N#C[C@H]1[C@@H](c2ccc(C#Cc3cccc(F)c3)cc2)[C@@H](CO)N1C(=O)C1CCOCC1	5.3	.	21.8	.	.	.	.
COc1ccc2c3c(n(C)c2c1)[C@H](CO)N(C(=O)Nc1ccccc1F)CC31CCN(C)CC1	-1.1	.	.	.	.	.	.
CN(C)CC#Cc1ccc([C@@H]2[C@@H](CO)N3CCCCN(C(=O)CN(C)C)C[C@@H]23)cc1	2.5	.	19.3	.	.	.	.
C[C@H]1CN([C@@H](C)CO)S(=O)(=O)c2ccc(C#Cc3ccccc3)cc2O[C@@H]1CN(C)C(=O)Nc1ccccc1	-3.8	-2.7	119.0*	101.6*	66.6	-19.1	40.2*
O=C1OCCN1/N=C/c1ccc([N+](=O)[O-])o1	.	0.4	.	.	.	.	.
OC[C@@H]1[C@@H](c2ccc(-c3ccc(F)cc3)cc2)[C@H]2CN(Cc3cccnc3)CCCCN12	0.2	.	112.9*	53.2	19.6	28.3	102.3*
COc1ccccc1NC(=O)N(C)C[C@@H]1Oc2ncc(C#CCC(C)C)cc2C(=O)N([C@@H](C)CO)C[C@H]1C	0.4	-3.5	104.2*	105.8*	63.0	-4.6	2.8
COc1ccc(NC(=O)Nc2ccc3c(c2)CC(=O)N([C@@H](C)CO)C[C@@H](C)[C@H](CN(C)CC2CCCCC2)O3)cc1	-0.2	0.6	119.7*	98.7*	38.8	11.6	104.2*
